Published values from different studies.
Target: SRSF protein kinase 1 (SRPK1, Homo sapiens, UniProt Q96SB4)

`Cc1c[nH]c2nccc(Oc3c(F)cc(Nc4cc(Cl)nc(N)n4)cc3F)c12` has a remaining binding of 100% (cell-free assay, competition with immobilised ligand; 0.1 µM).
The inhibition of `C=CC(=O)Nc1cc(Nc2nccc(Nc3cc(Cl)c(F)cc3C(C)(C)O)n2)c(OC)cc1N1CC[C@@H](N(C)C)C1` is reported as 2% (enzyme activity, inhibitor; 1 µM).
`Nc1ncnc2occ(-c3ccc(NC(=O)Nc4cc(C(F)(F)F)ccc4F)cc3)c12` has a remaining signal of 59% (cell-free assay, inhibitor; 20 µM).
With `O=C(Nc1cnn(-c2csc(C(=O)NC3COC3)c2)c1)Nc1c(F)cccc1Cl` the remaining activity was 104% (enzyme activity, inhibitor; 5 µM).
For `CCCCN(CCCC)C(=O)CN1C[C@H](c2cc(OC)c3c(c2)OCO3)[C@@H](C(=O)O)[C@@H]1CC(C)(C)CCC`, the remaining binding was 100% (cell-free assay, competition with immobilised ligand; 1 µM).
`COc1cc(/C=C/C(=O)CC(=O)/C=C/c2ccc(O)c(OC)c2)ccc1O` gave an activity vs control of 57% (enzyme activity, inhibitor; 1 µM).
`O=C(NS(=O)(=O)c1ccc(NCC2CCOCC2)c([N+](=O)[O-])c1)c1ccc(N2CCN(Cc3ccc(C(F)(F)F)cc3-c3ccc(Cl)cc3)CC2)cc1Oc1cnc2[nH]ccc2c1` gave a remaining binding of 100% (cell-free assay, competition with immobilised ligand; 1 µM).
The remaining signal of `Nc1nc(Nc2ccc(S(N)(=O)=O)cc2)nn1C(=O)c1c(F)cccc1F` is reported as 86.4% (cell-free assay; 0.5 µM).
The inhibition of `CCN(CC)CCNC(=O)c1c(C)[nH]c(/C=C2\C(=O)Nc3ccc(F)cc32)c1C` is reported as 9% (enzyme activity, inhibitor; 10 µM).
With `CC(C)(C)C(=O)c1sc(NC2CCCCC2)nc1N` the remaining activity was 92% (enzyme activity, inhibitor; 10 µM).
`O=C(Nc1cnn(-c2csc(C(=O)NC3COC3)c2)c1)Nc1ccccc1Cl` has a remaining activity of 98.7% (enzyme activity, inhibitor; 5 µM).
`COc1cc2ncnc(Nc3ccc(Oc4ccccc4)c(C)c3C)c2cc1OC` has an inhibition of 1% (enzyme activity, inhibitor; 1 µM).
The remaining activity of `CCN(CC)c1ccc(C2=NNC(=O)CC2C)cc1[N+](=O)[O-]` (stereo not shown) is reported as 94% (enzyme activity, inhibitor; 10 µM).
For `COc1cc(Nc2cnc(C#N)c(O[C@H](C)CN(C)C)n2)ncc1-c1cnn(C)c1`, the remaining activity was 88% (enzyme activity, inhibitor, radiometric; 10 µM).
`CC(C)(C)c1nc(-c2cccc(NS(=O)(=O)c3c(F)cccc3F)c2F)c(-c2ccnc(N)n2)s1` has a remaining activity of 105% (enzyme activity, inhibitor, radiometric; 1 µM).
`Nc1nc(NC2CCCCC2)sc1C(=O)c1ccccc1` has a remaining activity of 93% (enzyme activity, inhibitor; 10 µM).
`CNC(=O)c1ccc(Nc2ncc(C(F)(F)F)c(NCc3nccnc3N(C)S(C)(=O)=O)n2)cc1` gave a remaining binding of 51% (cell-free assay, competition with immobilised ligand; 0.1 µM).
The remaining signal of `O=C1NC(=O)c2cc(Nc3ccc(F)cc3)c(Nc3ccc(F)cc3)cc21` is reported as 102% (cell-free assay; 0.5 µM).
The remaining binding of `CN(C)c1ncnc(-c2ccc3nc(Nc4cc(CN5CCN(C(=O)CC(F)(F)F)CC5)ccn4)[nH]c3c2)c1Cl` is reported as 47% (cell-free assay, competition with immobilised ligand; 1 µM).
The remaining activity of `Cn1c(=O)n(-c2ccc(C(C)(C)C#N)cc2)c2c3cc(-c4cnc5ccccc5c4)ccc3ncc21` is reported as 106% (enzyme activity, inhibitor; 10 µM).
`Cc1cc(-n2nc(Cc3cc(F)cc(C(F)(F)F)c3)nc2C)ccc1C(N)=O` gave a remaining binding of 81% (cell-free assay, competition with immobilised ligand; 1 µM).
With `CCCCNc1ncc2c(-c3ccc(F)cc3)nn(C[C@H]3CC[C@H](N)CC3)c2n1` the inhibition was -21.7% (target engagement in cells, inhibitor, chemoproteomics; 20 mM).
The inhibition of `CC/C(=N\NC(=O)NCc1cccc(O)c1)c1ccc(O)c(C)c1O` is reported as -11.7% (enzyme activity, inhibitor; 0.1 µM).
With `COc1cc(Cl)c(C(=O)N[C@@H](CN[C@H]2CC[C@@H](N)CC2)Cc2ccc(C#N)cc2)cc1-c1ccc(CN[C@H](C)c2ccc(C)cc2)o1` the remaining activity was 99% (enzyme activity, inhibitor; 1 µM).
With `COc1cc2ncnc(Nc3ccc(F)c(Cl)c3)c2cc1OCCCN1CCOCC1` the remaining signal was 98.3% (cell-free assay; 0.5 µM).
`FC(F)c1nc2ccccc2n1-c1nc(N2CCOCC2)nc(N2CCOCC2)n1` gave a remaining activity of 92% (enzyme activity, inhibitor; 10 µM).
`O=C(Nc1ccc(Oc2ccc(F)cc2)cc1)N1CCc2ncccc2[C@H]1c1ccc(F)cc1` gave a remaining binding of 94% (cell-free assay, competition with immobilised ligand; 1 µM).
The activity vs control of `FC(F)(F)Oc1cccc(-c2cnc3ccc(-c4ccncc4)nn23)c1` is reported as 96% (enzyme activity, inhibitor, radiometric; 5 µM).
For `O=S(=O)(NC1CCC(c2cc(F)ccc2F)(S(=O)(=O)c2ccc(Cl)cc2)CC1)C(F)(F)F` (stereo not shown), the remaining binding was 100% (cell-free assay, competition with immobilised ligand; 1 µM).
`CNC(=O)c1cc(Oc2ccc(NC(=O)Nc3ccc(Cl)c(C(F)(F)F)c3)cc2)ccn1` has an inhibition of -2% (enzyme activity, inhibitor; 0.3 µM).
With `Cc1cnc(NC2CCOCC2)nc1-n1cnc(C(=O)NC(CN)c2cc(F)cc(Cl)c2)c1` (stereo not shown) the remaining activity was 96% (enzyme activity, inhibitor, radiometric; 1 µM).
With `Cc1ccc(Nc2nccc(N(C)c3ccc4c(C)n(C)nc4c3)n2)cc1S(N)(=O)=O` the inhibition was -7% (enzyme activity, inhibitor; 0.3 µM).
`COc1ccc(COc2ccc(Cc3cnc(N)nc3N)cc2OC)cc1` has a remaining signal of 90.4% (cell-free assay; 0.5 µM).
`CC(C1CC1)n1cnc2c(NCc3cccc(C(F)(F)F)c3)nc(NCCN(C)C)nc21` (stereo not shown) gave an inhibition of over 50% (enzyme activity, inhibitor; 5 µM).
